Test results reported in ChEMBL document CHEMBL1154279, “Cytotoxic compounds from the stems of Cinnamomum tenuifolium” (J Nat Prod, 2009).
pIC50: −log10 of the molar value.

How the values were obtained:
DU-145 = test: Cytotoxicity against human DU145 cells after 72 hrs by XTT assay; format: functional, cell-based; details: DU-145, 24 h, in the assay text read “after 24 hrs” for “after 72 hrs”
LNCaP = test: Cytotoxicity against human LNCAP cells after 72 hrs by XTT assay; format: functional, cell-based; details: 24 h, in the assay text read “after 24 hrs” for “after 72 hrs”
Summary of the method: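 Prostate cancer cells in RPMI-1640 with 10% FBS, 37 °C, 5% CO2, grown to 70–80% confluence and treated at 0.1–100 µM for 24, 48 and 72 h. XTT labeling for 4 h at 37 °C, absorbance 450 nm (reference 650 nm) against control wells. IC50 derived from the mean of eight wells; taxol and cisplatin served as positive controls.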

## COc1ccc2c(c1)CC=C(CO)c1cc3c(cc1-2)OCO3 [TENUIFOLIN]
DU-145
  pIC50: < 3.30
LNCaP
  pIC50: 3.65
